LANA DNA inh – inhibitors of KSHV C-LANA binding to DNA, primary screen, biochemical, fluorescence polarization, FAM-LBS DNA, MBP-C-LANA, single point; Kaposi's sarcoma herpesvirus LANA C-terminal domain (residues 932-1162) DNA binding; inhibition, % at 9 µM; 0.078% of 340,000 active; AID 504423, 2011;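 active = highest replicate inhibition at or above 60% at 9 µM, even if other replicates fall short; inactive = all replicates below 60% inhibition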
Keap1 Nrf2 FP – Keap1-Nrf2 protein-protein interaction inhibitors, primary screen, biochemical, fluorescence polarization, single point | Kelch-like ECH-associated protein 1 (Homo sapiens), Q14145 | Keap1 Kelch-Nrf2 peptide fluorescence polarization, 1536-well | inhibition, % at 9.4 µM | 0.15% of 340,000 active | AID 504523, 2011; in the data active = inhibition above about 12%;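 also: human Keap1 Kelch domain with fluorescein labeled Nrf2 9mer peptide probe; higher means more block of Keap1 binding to Nrf2 peptide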
CAL PDZ FP-1 – untagged CAL PDZ binding inhibitors, primary screen, biochemical, fluorescence polarization, HTS. Golgi-associated PDZ and coiled-coil motif-containing protein (Homo sapiens), Q9HD26. purified CAL PDZ, TMR-peptide fluorescence polarization, 1 h. inhibition, % at 24.9 µM. 0.92% of 300,000 active. AID 602252, 2012;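 active = mean inhibition of at least 30% with at least half of replicates also reaching 30%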
A3G deaminase – APOBEC3G DNA deaminase inhibitors, primary screen, biochemical, fluorescence, single-stranded DNA substrate, uHTS. DNA dC->dU-editing enzyme APOBEC-3G (Homo sapiens), Q9HC16. recombinant A3G, ssDNA deamination FAM/TAMRA fluorescence. inhibition, % at 20 µM. 0.28% of 330,000 active;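 active = inhibition of at least 40% at 20 µM, with no more than 30% in the related APOBEC3A deaminase screen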
Target sequence (Q9HC16 whole entry, looked up): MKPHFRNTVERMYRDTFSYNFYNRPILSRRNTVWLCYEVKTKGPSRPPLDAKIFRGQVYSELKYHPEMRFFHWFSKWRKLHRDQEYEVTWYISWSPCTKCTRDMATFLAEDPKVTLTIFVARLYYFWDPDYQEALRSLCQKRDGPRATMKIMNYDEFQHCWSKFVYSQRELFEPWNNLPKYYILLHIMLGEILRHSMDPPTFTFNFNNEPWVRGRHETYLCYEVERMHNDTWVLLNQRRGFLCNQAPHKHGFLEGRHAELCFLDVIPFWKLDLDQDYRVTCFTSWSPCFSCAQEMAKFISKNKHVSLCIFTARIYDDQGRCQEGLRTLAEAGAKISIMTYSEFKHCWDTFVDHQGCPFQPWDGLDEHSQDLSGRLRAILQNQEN
A3A deaminase – APOBEC3A ssDNA deaminase inhibitors, primary screen, selectivity assay for APOBEC3G inhibitor project, biochemical, FAM/TAMRA oligo cleavage fluorescence | DNA dC->dU-editing enzyme APOBEC-3A (Homo sapiens), P31941 | recombinant A3A, FAM/TAMRA ssDNA deamination fluorescence | inhibition, % at 20 µM | 0.41% of 330,000 active | AID 493011, 2011;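 active = at least 40% inhibition at 20 µM here, with at most 30% in a related deaminase screen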
Target sequence (P31941 whole entry, looked up): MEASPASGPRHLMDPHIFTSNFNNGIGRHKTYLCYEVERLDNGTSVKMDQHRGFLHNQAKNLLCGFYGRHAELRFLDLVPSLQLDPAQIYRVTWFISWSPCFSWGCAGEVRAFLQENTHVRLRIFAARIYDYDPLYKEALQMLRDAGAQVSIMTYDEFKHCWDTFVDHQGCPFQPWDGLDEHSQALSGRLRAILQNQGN
CAL PDZ FP-2 – CAL PDZ peptide-binding inhibitors, primary screen, biochemical, fluorescence polarization, Cer-tagged CAL PDZ, HTS; 0.02% of 330,000 active; purified CAL PDZ, TMR-peptide fluorescence polarization, 1 h; inhibition, % at 20 µM; Golgi-associated PDZ and coiled-coil motif-containing protein (Homo sapiens), Q9HD26;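 active = highest replicate inhibition of at least 40%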
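System: tagged CAL PDZ domain. Schedule: 1 h room-temperature incubation prior to read. Signal: fluorescence polarization (mP). Measure: percent inhibition from loss of millipolarization.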
A3A conf – APOBEC3A deaminase inhibitors, retest, confirmation, selectivity assay for APOBEC3G inhibitor project, biochemical, single concentration, fluorescence readout. shares compounds with A3A deaminase. recombinant A3A, ssDNA deaminase UDG fluorescence assay. inhibition, % at 20 µM. 63% of 1,400 active. AID 493151, 2011;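 active = inhibition reaching a set limit, 80% of the first screen's cutoff, at 20 µM in any replicate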
UDG A3A counter – E. coli UDG inhibitors, confirmation, counter-screen for APOBEC3A inhibitor project, biochemical, single concentration, fluorescence, FAM/TAMRA oligo; shares compounds with A3A deaminase; UDG counterscreen, FAM/TAMRA uracil oligo fluorescence; inhibition, % at 20 µM; 1,000 tested, under 10 active; AID 504714, 2011; call rule not given here
Large screens that a line does not name were inactive (follow-up assays come after a bar, where shown). Hits are enriched below; roughly 1.7% of the tested compounds scored in any of these assays.

CN(C)c1ccc(O)c2c1CC1CC3[C@@H](N(C)C)C(=O)C(C(N)=O)C(=O)[C@]3(O)C(=O)C1C2=O (some centres undefined)	A3A deaminase 54 | A3A conf 30 | UDG A3A counter inactive
CCc1ccccc1NC1=NCC(=O)N1Cc1ccc2c(c1)OCO2	none
O=C1c2cccc3c([N+](=O)[O-])ccc(c23)C(=O)N1c1ccccn1	none (no result: CAL PDZ FP-1)
C=CC[C@H](CC(=O)OC(C)(C)C)C(=O)OC[C@H]1CCCN1C(=O)[C@@H](CC=C)CC(=O)N(CCO)Cc1ccccc1	none
CN1/C(=C\C=[N+](C)c2ccccc2)C(C)(C)c2ccccc21	A3A deaminase 56.2 | A3A conf 77.5 | UDG A3A counter inactive
N#Cc1cccc(NC(=O)Cn2c3[n+](c4ccc(C(F)(F)F)cc42)CCCCC3)c1	A3A deaminase 42 | A3A conf 60 | UDG A3A counter inactive
O=[N+]([O-])c1ccc2nc(N3CCCC3)sc2c1	A3A deaminase 44.5 | A3A conf 54.5 | UDG A3A counter inactive
C/C=C1\COC(C(=O)NCc2ccccc2)(C(F)(F)F)C=C1C=C(C)C (centres undefined)	none
O=C(Nc1nc2ccccc2s1)C1CCN(S(=O)(=O)c2cc([N+](=O)[O-])ccc2Cl)CC1	A3A deaminase 80 | A3A conf 40
COc1ccc2oc(C(=O)OCC(=O)Nc3cccc(S(=O)(=O)N4CCOCC4)c3)c(C)c2c1	A3A deaminase 43.5 | A3A conf inactive | UDG A3A counter inactive
CCOC(=O)N1CCC(NC(=O)C2CCCN(C(=O)N3CCOc4ccccc43)C2)CC1 (centres undefined)	A3A deaminase 54 | A3A conf inactive | UDG A3A counter inactive
O=C(CCNS(=O)(=O)c1ccc(Br)cc1)NC1CCC(O)CC1 (centres undefined)	none
CCCCCCn1c(=O)c(-c2ccccc2)c(O)c2ccccc21	none
CN(C)c1cc[n+](CC(=O)Nc2ccc(OC(F)F)cc2)cc1	A3A deaminase 48 | A3A conf 65 | UDG A3A counter inactive
COc1cccc(/C=C/C(=O)Nc2ccc3c(c2)OCCO3)c1OC	none
CN1CCN(S(=O)(=O)c2cccc(C(=O)N3CCN(c4ccccc4F)CC3)c2)CC1	A3A deaminase 44 | A3A conf 45 | UDG A3A counter inactive
Cc1cc(/C=C(/C#N)c2nc3ccccc3[nH]2)c(C)n1-c1cc(C(=O)O)cc(C(=O)O)c1	A3A deaminase 48.9 | A3A conf 41.1 | UDG A3A counter inactive
CCN1CCN(c2ccc(S(=O)(=O)N3CCOCC3)cc2NC(=O)c2ccc(C(F)(F)F)cc2)CC1	A3A deaminase 60 | A3A conf inactive
COc1ccc(N(CC(=O)N2CCc3ccccc3C2)S(C)(=O)=O)cc1Cl	A3A deaminase 47.2 | A3A conf inactive
CC(C)c1ccc(C2(C)NC(=O)N(CC(=O)N3CCN(C(=O)c4cccs4)CC3)C2=O)cc1 (centres undefined)	A3A deaminase 48.1 | A3A conf inactive | UDG A3A counter inactive
COc1ccc(/C=N/NC(=O)Cc2cc(OC)c(OC)cc2[N+](=O)[O-])cc1	none
COC(=O)c1[nH]c2ccc(Cl)cc2c1NC(=O)CN1CCc2cc(OC)c(OC)cc2C1	A3A deaminase 41 (no result: CAL PDZ FP-2) | A3A conf 60 | UDG A3A counter inactive
O=C1CN=C(Nc2ccccc2Cl)N1Cc1ccc2c(c1)OCO2	A3A deaminase 96.0 | A3A conf inactive | UDG A3A counter inactive
Cc1cccc(C(=O)Nc2nnc(SCC(=O)Nc3ccc4c(c3)oc3ccccc34)s2)c1	A3A deaminase 80.9 | A3A conf 83.6 | UDG A3A counter inactive
CCN1CCN(c2nc3ccccc3nc2C(C#N)S(=O)(=O)c2ccc(C)cc2)CC1 (centres undefined)	none
CCOC(=O)C1CCCN(S(=O)(=O)c2ccc(C)cc2)C1 (centres undefined)	none
O=S(=O)(c1ccc(Cl)cc1)N1CCCC(C(F)(F)F)C1 (centres undefined)	none
O=C(COc1ccccc1)Nc1cc(NC(=O)COc2ccccc2)cc(C(=O)O)c1	none
CCOC(=O)N1CCN(C(=O)CSc2nc3c(cnn3-c3ccc(Cl)cc3)c(=O)[nH]2)CC1	none
O=C(O)C1CCCCC1C(=O)Nc1cccc(Br)c1 (centres undefined)	A3A deaminase 94.3 | A3A conf 90.9
CCCN1C(=O)c2cc(C(=O)Nc3ccc(OC)cc3OC)ccc2C1Nc1ccc(OC)cc1OC (centres undefined)	none
O=C(NC1CC(=O)N(c2ccc(Cl)cc2)C1)N1CCN(C(=O)c2ccco2)CC1 (centres undefined)	none
O=C1C=C(O)CC(c2ccco2)C1 (centres undefined)	A3A deaminase 46 | A3A conf 53 | UDG A3A counter inactive
CCOc1ccc(CN(C)C(=O)CNC(=O)c2ccc(Br)o2)cc1OC	none
CCOC(=O)C1=C(COC(=O)/C=C/c2ccco2)NC(=O)NC1C (centres undefined)	A3A deaminase 48.0 (no result: CAL PDZ FP-1) | A3A conf 44.5 | UDG A3A counter inactive
O=C(COc1ccccc1)NCC1COc2ccccc2O1 (centres undefined)	none (no result: CAL PDZ FP-1)
CN(C[C@H](Cc1ccccc1)N(C[C@H](Cc1ccccc1)N(CCC(C)(C)C)N=O)N=O)N=O	A3A deaminase 98.2 | A3A conf inactive | UDG A3A counter inactive
O=C(/C=C/c1ccccc1)N1CCN(CCN2C(=O)c3cccc4cccc(c34)C2=O)CC1	none
CC(=O)Oc1ccc(/C=N/NC(=O)C2CCCN2S(=O)(=O)c2ccc(Cl)cc2)cc1 (centres undefined)	A3A deaminase 61 | A3A conf 71 | UDG A3A counter inactive
CCSc1nc2sc3c(c2c(=O)n1C1CCCCC1)CCN(C)C3	none (no result: A3G deaminase, A3A deaminase)
CC(=O)N(c1ccccc1C)C1CCCC1	none
CC(CCc1ccccc1)NC(=O)COC(=O)CC1CC2CCC1C2 (centres undefined)	A3A deaminase 121.2 | A3A conf inactive | UDG A3A counter inactive
COc1ccc(C2=NO[C@@H]3[C@@H]4C[C@@H]([C@H]5C(=O)N(c6ccc7c(c6)OCO7)C(=O)[C@@H]45)[C@H]23)cc1OC	none
O=C1CC(c2ccco2)CC(O)=C1C=Nc1cc(Cl)ccc1O (centres undefined)	A3A deaminase 55.4 | A3A conf 54.3
